Laboratory results published in the RNAGym collection of RNA variant scans (doi:10.1126/science.aae0568).
Fewer inactive variants are shown than the library holds.

B1: tRNA (parent)
chain: GUUCCGUUGGCGUAAUGGUAACGCGUCUCCCUCCUAAGGAGAAGACUGCGGGUUCGAGUCCCGUACGGAACG

Variants of: B1
Experiment: yeast fitness relative to wild type (ratio to wild type); higher = fitter; tRNA-Arg(CCU), competitive growth, 37 C, YPD
In short: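 Variants of the tRNA-Arg(CCU) gene, chemically synthesised with a 3% per-site mutation rate at 69 sites, were placed at the native genomic locus in Saccharomyces cerevisiae. The pooled strains were competed in YPD at 37°C for 24 hours in six parallel replicates. Gene amplicons from the start population and from each end population were read by 100-nucleotide paired-end sequencing. Darwinian fitness relative to wild type came from changes in genotype frequencies; genotypes needed ≥ 100 starting reads, and estimates < 0.5 were set to 0.5.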

Q: Which yeast fitness does the source give for GUUCCGUUAGCGUAAUGGUAACGCGUCUCCCUCCUACGGAGAAGACUGCGGGUUCGAGUCCCGUACCGAACG [G9A A37C G67C] here?
A: ≤ 0.5

Q: With GUUCCGUUCGCGUUAUGGUACCGCGUCUCCCUCCUAAGGAGAAGACUGCGGGUUCGAGUCCCGUACGGAACG [G9C A14U A21C] as the variant, how does the yeast fitness read?
A: 0.61

Q: With GUUCCGUUGACGUAAUGGUAACGUGUCUCCCUCCUCAGGAGAAGACUGCGGGUUCGAGUCCCGUACGGAACG [G10A C24U A36C] as the variant, how does the yeast fitness read?
A: ≤ 0.5

Q: For GUGCCGUAGGCGUAAUGCUAACGCGUCUCCCUCCUAAGGAGAAGACUGCCGGUUCGAGUCCCGUACGGAACG [U3G U8A G18C G50C], which yeast fitness is on record?
A: ≤ 0.5

Q: Which yeast fitness does the source give for GUUCUGUUGGCGCAAUGGUAACGCGACUCCCUCCUAAGGAGAAGACUGCGGGUUCGAGUCCCGUACGGAACG [C5U U13C U26A] here?
A: 0.722

Q: Which yeast fitness does the source give for GUUCCGUUGGCGUAAUGGCAACGCGUCUGCCUCCUAAGGAGAAGACAGCGGGUUCGAGUCCCGUACGGAACG [U19C C29G U47A] here?
A: ≤ 0.5

Q: For GGUCCGUUGGCGUAAUGGUAACGCGUCUCCCUCCUAAGGAGAAGACUGCGGGUUCGAGACCCGUACGGAACG [U2G U59A], which yeast fitness is on record?
A: 0.851

Q: With GUUCCGGUGGCGUAAUGGUACCGCGUCUCCCUCCUAAGGAGAAGACUGCAGGUUCGAGUCCCGCACGGAACG [U7G A21C G50A U64C] as the variant, how does the yeast fitness read?
A: ≤ 0.5

Q: Which yeast fitness does the source give for GUUCCGUUGCCGUAAUGGUAACGCGUCUCCCUCCUAAGGAGAAGACUGCGGGUUCGUGUCCCGUACGGAACG [G10C A57U] here?
A: 0.548

Q: With GUUCUGUUGGCGUAAGGGUAACGCGUCUCCCUCCUAAGGAGAAGACUGCGCGUUCGCGUCCCGUACGGAACG [C5U U16G G51C A57C] as the variant, how does the yeast fitness read?
A: ≤ 0.5

Q: With GUUCCGUUGGCGAAAUGGUAACGCGUCCCCCUCCUAAGGAAAAAACUGCGGGUUCGAGUCCCGUACGGAACG [U13A U28C G41A G44A] as the variant, how does the yeast fitness read?
A: ≤ 0.5

Q: For GUUCCGUUGGCGUAAUGGUAACGCGUCCCCCUUCUAGGGAAAAGACUGCGGCUUCGAGUCCCGUACGGAACG [U28C C33U A37G G41A G52C], which yeast fitness is on record?
A: ≤ 0.5

Q: Which yeast fitness does the source give for GUUCCGUUGGCGCAAUGGUAACGCGUCUCCCUCCUAAGGAGAACACUGCGGGUUCGAGUCCCGUACGGAACG [U13C G44C] here?
A: 0.913

Q: For GUCCCGUUGGCGUAAUGGUAACGCGUCUCCCUCCUAAGGAGAAAACUGCGGGUUCGAGUCCCGUACGGAACG [U3C G44A], which yeast fitness is on record?
A: 0.993

Q: For GUUCCGAUGGCGUAAUGGUAACGCGUCUCCCUCCUAAGGAGAAGACUGCGGGUUCCAGUCCCGUAUGGAACG [U7A G56C C66U], which yeast fitness is on record?
A: ≤ 0.5

Q: For GGUCCGUUGGCGUAAUCGUAACGCGUCUCCCUUCUAAGGAGAAGACAGCGGGUUCGAGUCCCGUACGGAACG [U2G G17C C33U U47A], which yeast fitness is on record?
A: 0.535

Q: For GUUCCGUUGGCGUAAUGGUAACGCGUCUCCCUCGUAACGAGAAGACCGCGGGUUCGAGUCCGGUACGGCACG [C34G G38C U47C C62G A69C], which yeast fitness is on record?
A: ≤ 0.5

Q: For GUUCCGUUGGCGUAAUGGUAACGCGUCUCCCUCCUAAGGAGAAGAAUGCGGGUUCGAGUCCCCUACAGAACG [C46A G63C G67A], which yeast fitness is on record?
A: 0.614

Q: For GUUCCAUUGGCGUCAUGGUAACGCGUCUCCCUCCUAAGGAGUAGACUGCGGGUUCGAGUCCAGUAUGGAACG [G6A A14C A42U C62A C66U], which yeast fitness is on record?
A: ≤ 0.5

Q: For GUUCCGUUGGCGUAAUGGUGACGCGUCUCCCUCCUAAGGAGGAGACUGCGGGUUCGAGCCCCGUACGGAACG [A20G A42G U59C], which yeast fitness is on record?
A: 0.634

Q: For GUUCCGUUGGCGUAUGGGUAACGCGUCUCCCUCCUAAGAAGAAGACUGCGGGUUCGAGUGCCGUACGGAGCG [A15U U16G G39A C60G A70G], which yeast fitness is on record?
A: ≤ 0.5

Q: For GUUCCGUUGGCGUAAUGGUAACGCGUCUCCCUCCUAAGGAGAAGACUGCGGGUUUGAGUCACGUUCGGAACG [C55U C61A A65U], which yeast fitness is on record?
A: 0.581

Q: For GUUCCGUUGGCGUAAUGGUAUCGCGUCUCCCUCCUAAGGAGAAGCCUGCGGGUUCGAGUCCCGUACGGAACG [A21U A45C], which yeast fitness is on record?
A: 0.913

Q: Which yeast fitness does the source give for GUUCCGUUGGCGAAAUGGUAACGCGUCUCCCUCCUAAGGAGAAGACUGCGGGUUCGAGUCCCGUUCGGCACG [U13A A65U A69C] here?
A: ≤ 0.5

Q: For GUUCCGUUCGCGUAAUGGUAACGCGUCUCCCUCCUAAGGAGAAGACUGCGGGUUCGAGUCCCGUACGGCACG [G9C A69C], which yeast fitness is on record?
A: 0.821

Q: Which yeast fitness does the source give for GUUCCGUUGGUGUAAUCGUAACGCGUCUCCCUCCUAGGGAGAAGACUGCGGGUUCCAGUCACGUGGGGAACG [C11U G17C A37G G56C C61A A65G C66G] here?
A: ≤ 0.5

Q: Which yeast fitness does the source give for GUUCCGUUGGCGUAAUGGUAACGCGUCUCACUCCUAAGGAGAAGACUGGGGGUUCGAGUCCCGUACGGAACG [C30A C49G] here?
A: 0.798

Q: With GUUCCGUUGGCGUAAUGGUCACGCGUCUCCCUCCUUAGGAGAAGCCUGGGGGUUCGAGUCCCGUACGGAACG [A20C A36U A45C C49G] as the variant, how does the yeast fitness read?
A: ≤ 0.5

Q: For GUUCCGUAGGCGUAAUGGUAACGCGUCUCCCUCCUAAGGAGAAGACUGCGGGUUCGACUCCCGUACGGAACG [U8A G58C], which yeast fitness is on record?
A: 0.764

Q: Which yeast fitness does the source give for GUUCCGUUGGCGUAAUGGUAACGCGUCUCCCUCCUAAGGACAAGACUGGGGGUUCGAGUCCCGUACGGAACG [G41C C49G] here?
A: 0.702

Q: Which yeast fitness does the source give for GUUCGGUUGGCGUACUGGUAAAGCGUCUCCCUCCUAAGGAGAAGACUGCGGGUUCGAGUCCCGUACGGAACG [C5G A15C C22A] here?
A: 0.627

Q: For GUUCCGUAGGCGUAAUGGUAAUGCGUCUCCCUCCUUAGGAGAAGACUGGGGGUUCGAGUCCCGUACGGCACG [U8A C22U A36U C49G A69C], which yeast fitness is on record?
A: 0.631

Q: For GUGCCGUUGGCGUAAUGGUAACGCGUCUCCUUCCUAAGGAGAAGACUGUGGGUUCGAGUCCCGUACGGACCG [U3G C31U C49U A70C], which yeast fitness is on record?
A: ≤ 0.5

Q: For GUUCCGUUGGCGUAAUGGUAACGCGUCUCGCUCCUAUGGAGAAGACCGCGGGUUCGAGUACCGUACGGAACG [C30G A37U U47C C60A], which yeast fitness is on record?
A: 0.68

Q: With GUUCCGUUGGCGUAUUGGUAACGCGUCUCCCUGGUAAGGAGAAGUCUGCGAGUUCGAGUCCCGUACGGAACG [A15U C33G C34G A45U G51A] as the variant, how does the yeast fitness read?
A: ≤ 0.5

Q: With GUUCCGUUGGCGUAAAGGUAACGCGUCUCCCUCCUAAGGAGAAGACUGCGGGUUCGAGUCCCGUCCGGAACG [U16A A65C] as the variant, how does the yeast fitness read?
A: 0.939

Q: Which yeast fitness does the source give for GUUCCGUUGGCGUACUGGUAACGCGACUCCCUCCUAAAGUGAAGACUGCCGGUUCGAGUGCCGUACGGAGCG [A15C U26A G38A A40U G50C C60G A70G] here?
A: ≤ 0.5

Q: For GUUCCGUUGGCGUAAUGGUAACGCGUCUCCCUCCUAAGGAGAAGACUGCCGCUUCGAGUCCCGUACGGAACG [G50C G52C], which yeast fitness is on record?
A: 0.562
